From ChEMBL document CHEMBL1138483, “Toward second generation hepatitis C virus NS3 serine protease inhibitors: discovery of novel P4 modified analogues with improved potency and pharmacokinetic profile” (J Med Chem, 2009)
pKi: −log10 of the molar value.

How the values were obtained:
[1] = Binding affinity to HCV NS3 protease by spectrophotometry; design: species or system Hepacivirus hominis
Hepatitis C virus = test: Antiviral activity against HCV replication in human hepatoma cells by replicon assay; type: functional, Hepacivirus hominis
[2] = AUC in po dosed rat; type: ADME, organism-based; conditions: plasma
[3] = Drug level in rat liver at 10 mg/kg, po after 6 hrs; type: ADME, organism-based; design: dose 10 mg/kg, route oral; conditions: read-out: Drug uptake
Summary of the method: (§1)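 Oral dosing in rats at 10 mpk as a suspension in 0.4% HPMC; liver concentration measured in ng/g tissue at 1 h or 6 h after dosing.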

[4] = AUC (0 to 6 hrs) in rat at 10 mg/kg, po; type: ADME, organism-based; design: time < 6 hr, dose 10 mg/kg, route oral; conditions: plasma
[5] = Drug level in rat liver at 10 mg/kg, po after 1 hr; type: ADME, organism-based; design: dose 10 mg/kg, route oral; conditions: read-out: Drug uptake; summary of the method: as §1
Rattus norvegicus = test: AUC in rat at 10 mg/kg, po; type: ADME, organism-based, Plasma; design: dose 10 mg/kg, route oral; conditions: in vivo
[6] = Bioavailability in rat at 10 mg/kg, po; type: ADME, organism-based; conditions: in vivo
[7] = AUC (0 to 24 hrs) in rat at 10 mg/kg, po; type: ADME, organism-based; design: time < 24 hr, dose 10 mg/kg, route oral; conditions: plasma

Structure (SMILES) | pKi [1] | EC90 (Hepatitis C virus) [µM] | also measured
COC[C@@](C)(CC(C)C)NC(=O)N[C@H](C(=O)N1C[C@H]2[C@@H]([C@H]1C(=O)NC(CC1CCC1)C(=O)C(N)=O)C2(C)C)C1(C)CCCCC1 (stereo not given in full) | 7.30 | – | –
C#CCCC(NC(=O)[C@@H]1[C@@H]2[C@H](CN1C(=O)[C@@H](NC(=O)N[C@H](COC(=O)NCC)C1CCCCC1)C1(C)CCCCC1)C2(C)C)C(=O)C(=O)NCC=C (stereo not given in full) | 7.89 | 0.2 | –
C#CCCC(NC(=O)[C@@H]1[C@@H]2[C@H](CN1C(=O)[C@@H](NC(=O)NC1(COC(=O)NCC)CCCCC1)C1(C)CCCCC1)C2(C)C)C(=O)C(=O)NCC=C (stereo not given in full) | 8.05 | 0.6 | –
COC[C@@H](NC(=O)N[C@H](C(=O)N1C[C@H]2[C@@H]([C@H]1C(=O)NC(CC1CCC1)C(=O)C(N)=O)C2(C)C)C1CCCCC1)C(C)(C)C (stereo not given in full) | 7.52 | 0.3 | –
C#CCCC(NC(=O)[C@@H]1[C@@H]2[C@H](CN1C(=O)[C@@H](NC(=O)N[C@H](COC(=O)NCC)C(C)(C)C)C1(C)CCCCC1)C2(C)C)C(=O)C(=O)NCC (stereo not given in full) | 7.68 | 0.2 | –
COC[C@@H](NC(=O)N[C@H](C(=O)N1C[C@H]2[C@@H]([C@H]1C(=O)NC(CC1CCC1)C(=O)C(N)=O)C2(C)C)C1Cc2ccccc2C1)C(C)(C)C (stereo not given in full) | 7.82 | 0.2 | AUC [2]: 0.1 µM·h
C#CCCC(NC(=O)[C@@H]1[C@@H]2[C@H](CN1C(=O)[C@@H](NC(=O)N[C@H](COC(=O)NC(C)C)C(C)(C)C)C1(C)CCCCC1)C2(C)C)C(=O)C(=O)NCC=C (stereo not given in full) | 8.10 | 0.15 | concentration at 6 h [3]: 1110 ng/g; AUC(0-t) at 6 h [4]: 7.9 µM·h
CC(C)(C)OCC1(NC(=O)N[C@H](C(=O)N2C[C@H]3[C@@H]([C@H]2C(=O)NC(CC2CCC2)C(=O)C(N)=O)C3(C)C)C2(C)CCCCC2)CCCCC1 (stereo not given in full) | 6.92 | – | –
C=CCNC(=O)C(=O)C(CCC)NC(=O)[C@@H]1[C@@H]2[C@H](CN1C(=O)[C@@H](NC(=O)N[C@H](COC(=O)NCC(C)C)C(C)(C)C)C1(C)CCCCC1)C2(C)C (stereo not given in full) | 7.24 | – | –
C#CCCC(NC(=O)[C@@H]1[C@@H]2[C@H](CN1C(=O)[C@@H](NC(=O)N[C@H](COC(=O)NCC1CC1)C(C)(C)C)C1(C)CCCCC1)C2(C)C)C(=O)C(=O)NCC=C (stereo not given in full) | 8.15 | 0.07 | concentration at 6 h [3]: 581 ng/g; AUC(0-t) at 6 h [4]: 5 µM·h
CC(C)(C)NC(=O)N[C@H](C(=O)N1C[C@H]2[C@@H]([C@H]1C(=O)NC(CC1CCC1)C(=O)C(N)=O)C2(C)C)C(C)(C)C (stereo not given in full) [BOCEPREVIR] | 7.85 | 0.35 | –
CC(C)(C)[C@H](NC(=O)N[C@H](COCc1ccccc1)C(C)(C)C)C(=O)N1C[C@H]2[C@@H]([C@H]1C(=O)NC(CC1CCC1)C(=O)C(N)=O)C2(C)C (stereo not given in full) | 6.89 | – | –
C#CCCC(NC(=O)[C@@H]1[C@@H]2[C@H](CN1C(=O)[C@@H](NC(=O)N[C@H](COC(=O)NCC1CCCCC1)C(C)(C)C)C1(C)CCCCC1)C2(C)C)C(=O)C(=O)NCC=C (stereo not given in full) | 7.70 | 0.25 | –
COC[C@@H](NC(=O)N[C@H](C(=O)N1C[C@H]2[C@@H]([C@H]1C(=O)NC(CC1CCC1)C(=O)C(N)=O)C2(C)C)C(C)(C)C)C(C)(C)C (stereo not given in full) | 6.92 | – | –
COC[C@@H](NC(=O)N[C@H](C(=O)N1C[C@H]2[C@@H]([C@H]1C(=O)NC(CC1CCC1)C(=O)C(N)=O)C2(C)C)C1(C)CCCCC1)C(C)C (stereo not given in full) | 7.92 | 0.2 | –
C=CCNC(=O)C(=O)C(CC1CC1)NC(=O)[C@@H]1[C@@H]2[C@H](CN1C(=O)[C@@H](NC(=O)N[C@H](COC(=O)NCC)C(C)(C)C)C1Cc3ccccc3C1)C2(C)C (stereo not given in full) | 7.30 | 0.4 | –
C=CCNC(=O)C(=O)C(CCCC)NC(=O)[C@@H]1[C@@H]2[C@H](CN1C(=O)[C@@H](NC(=O)N[C@H](COC(=O)NCC)C(C)(C)C)C1Cc3ccccc3C1)C2(C)C (stereo not given in full) | 7.64 | 0.4 | –
C=CCNC(=O)C(=O)C(CCCC)NC(=O)[C@@H]1[C@@H]2[C@H](CN1C(=O)[C@@H](NC(=O)N[C@H](COC(=O)NCC)C(C)(C)C)C1(C)CCCCC1)C2(C)C (stereo not given in full) | 7.55 | 0.4 | –
CN(C)C(=O)OC[C@@H](NC(=O)N[C@H](C(=O)N1C[C@H]2[C@@H]([C@H]1C(=O)NC(CC1CCC1)C(=O)C(N)=O)C2(C)C)C1Cc2ccccc2C1)C(C)(C)C (stereo not given in full) | 7.64 | 0.3 | –
C#CCCC(NC(=O)[C@@H]1[C@@H]2[C@H](CN1C(=O)[C@@H](NC(=O)N[C@H](COC(=O)NCC(C)C)C(C)(C)C)C1(C)CCCCC1)C2(C)C)C(=O)C(=O)NCC=C (stereo not given in full) | 8.05 | 0.07 | concentration at 6 h [3]: 750 ng/g; AUC(0-t) at 6 h [4]: 4.9 µM·h

More lines, in order of rising pKi [1], values ahead:

pKi [1] | EC90 (Hepatitis C virus) [µM] | Structure (SMILES) | also measured
6.68 | 0.7 | C=CCNC(=O)C(=O)C(CCC)NC(=O)[C@@H]1[C@@H]2[C@H](CN1C(=O)[C@@H](NC(=O)NC1(COC(=O)NCC)CCCCC1)C1(C)CCCCC1)C2(C)C (stereo not given in full) | –
6.77 | – | CCC[C@@](C)(COC)NC(=O)N[C@H](C(=O)N1C[C@H]2[C@@H]([C@H]1C(=O)NC(CC1CCC1)C(=O)C(N)=O)C2(C)C)C1(C)CCCCC1 (stereo not given in full) | –
6.89 | – | C=CCNC(=O)C(=O)C(CCC)NC(=O)[C@@H]1[C@@H]2[C@H](CN1C(=O)[C@@H](NC(=O)N[C@H](COC(=O)NCC1CCCCC1)C(C)(C)C)C1(C)CCCCC1)C2(C)C (stereo not given in full) | –
7.00 | – | CC(C)(C)OC[C@@H](NC(=O)N[C@H](C(=O)N1C[C@H]2[C@@H]([C@H]1C(=O)NC(CC1CCC1)C(=O)C(N)=O)C2(C)C)C1(C)CCCCC1)C(C)(C)C (stereo not given in full) | –
7.08 | – | C=CCNC(=O)C(=O)C(CCC)NC(=O)[C@@H]1[C@@H]2[C@H](CN1C(=O)[C@@H](NC(=O)N[C@H](COC(=O)NCC)C1CCCCC1)C1(C)CCCCC1)C2(C)C (stereo not given in full) | –
7.48 | 0.4 | C=CCNC(=O)C(=O)C(CCC)NC(=O)[C@@H]1[C@@H]2[C@H](CN1C(=O)[C@@H](NC(=O)N[C@H](COC(=O)NCC)C(C)(C)C)C1Cc3ccccc3C1)C2(C)C (stereo not given in full) | AUC(0-t) at 6 h [4]: 0.7 µM·h
7.49 | 0.1 | C=CCNC(=O)C(=O)C(CCC)NC(=O)[C@@H]1[C@@H]2[C@H](CN1C(=O)[C@@H](NC(=O)N[C@H](COC(=O)NCC1CC1)C(C)(C)C)C1(C)CCCCC1)C2(C)C (stereo not given in full) | –
7.55 | 0.15 | C=CCNC(=O)C(=O)C(CCC)NC(=O)[C@@H]1[C@@H]2[C@H](CN1C(=O)[C@@H](NC(=O)N[C@H](COC(=O)NCC)C(C)(C)C)C1(C)CCCCC1)C2(C)C (stereo not given in full) | –
7.62 | 0.15 | C=CCNC(=O)C(=O)C(CCC)NC(=O)[C@@H]1[C@@H]2[C@H](CN1C(=O)[C@@H](NC(=O)N[C@H](COC(=O)NC(C)C)C(C)(C)C)C1(C)CCCCC1)C2(C)C (stereo not given in full) | concentration at 6 h [3]: 808 ng/g; AUC(0-t) at 6 h [4]: 6.6 µM·h
7.62 | 0.15 | COC[C@@H](NC(=O)N[C@H](C(=O)N1C[C@H]2[C@@H]([C@H]1C(=O)NC(CC1CCC1)C(=O)C(N)=O)C2(C)C)C1(C)CCCCC1)C(C)(C)C (stereo not given in full) | –
7.66 | 0.4 | COC[C@@H](NC(=O)N[C@H](C(=O)N1C[C@H]2[C@@H]([C@H]1C(=O)NC(CC1CCC1)C(=O)C(N)=O)C2(C)C)C1(C)CCCC1)C(C)(C)C (stereo not given in full) | –
7.80 | 0.2 | C#CCCC(NC(=O)[C@@H]1[C@@H]2[C@H](CN1C(=O)[C@@H](NC(=O)N[C@H](COC(=O)NCC)C(C)(C)C)C1(C)CCCCC1)C2(C)C)C(=O)C(=O)NCCC (stereo not given in full) | –
7.92 | 0.2 | CC(C)(C)NC(=O)OC[C@@H](NC(=O)N[C@H](C(=O)N1C[C@H]2[C@@H]([C@H]1C(=O)NC(CC1CCC1)C(=O)C(N)=O)C2(C)C)C1Cc2ccccc2C1)C(C)(C)C (stereo not given in full) | –
8.00 | 0.6 | CCNC(=O)OC[C@@H](NC(=O)N[C@H](C(=O)N1C[C@H]2[C@@H]([C@H]1C(=O)NC(CC1CCC1)C(=O)C(N)=O)C2(C)C)C1CCCCC1)C(C)(C)C (stereo not given in full) | –
8.00 | 0.55 | C#CCCC(NC(=O)[C@@H]1[C@@H]2[C@H](CN1C(=O)[C@@H](NC(=O)N[C@H](COC(=O)NCC)C(C)(C)C)C1Cc3ccccc3C1)C2(C)C)C(=O)C(=O)NCC=C (stereo not given in full) | –
8.05 | 0.2 | CC(C)NC(=O)OC[C@@H](NC(=O)N[C@H](C(=O)N1C[C@H]2[C@@H]([C@H]1C(=O)NC(CC1CCC1)C(=O)C(N)=O)C2(C)C)C1Cc2ccccc2C1)C(C)(C)C (stereo not given in full) | –
8.05 | 0.2 | CNC(=O)OC[C@@H](NC(=O)N[C@H](C(=O)N1C[C@H]2[C@@H]([C@H]1C(=O)NC(CC1CCC1)C(=O)C(N)=O)C2(C)C)C1Cc2ccccc2C1)C(C)(C)C (stereo not given in full) | –
8.05 | 0.25 | CCNC(=O)OC[C@@H](NC(=O)N[C@H](C(=O)N1C[C@H]2[C@@H]([C@H]1C(=O)NC(CC1CCC1)C(=O)C(N)=O)C2(C)C)C(C)(C)C)C(C)(C)C (stereo not given in full) | –
8.05 | 0.15 | C#CCCC(NC(=O)[C@@H]1[C@@H]2[C@H](CN1C(=O)[C@@H](NC(=O)N[C@H](COC(=O)NCC)C(C)(C)C)C1(C)CCCCC1)C2(C)C)C(=O)C(=O)NCC=C (stereo not given in full) | bioavailability [6]: 43%; AUC(0-t) at 24 h [7]: 26 µM·h; concentration at 6 h [3]: 1110 ng/g
8.10 | 0.15 | CCNC(=O)OC[C@@H](NC(=O)N[C@H](C(=O)N1C[C@H]2[C@@H]([C@H]1C(=O)NC(CC1CCC1)C(=O)C(N)=O)C2(C)C)C1(C)CCCCC1)C(C)(C)C (stereo not given in full) | –
8.15 | 0.2 | CCNC(=O)OC[C@@H](NC(=O)N[C@H](C(=O)N1C[C@H]2[C@@H]([C@H]1C(=O)NC(CC1CC1)C(=O)C(N)=O)C2(C)C)C1Cc2ccccc2C1)C(C)(C)C (stereo not given in full) | –
8.15 | 0.1 | CCNC(=O)OC[C@@H](NC(=O)N[C@H](C(=O)N1C[C@H]2[C@@H]([C@H]1C(=O)NC(CC1CCC1)C(=O)C(N)=O)C2(C)C)C1Cc2ccccc2C1)C(C)(C)C (stereo not given in full) | concentration at 1 h [5]: 244 ng/g; AUC (Rattus norvegicus): 0.3 µM·h
